Where “and” joins values, the source holds several entries; their conditions need not be identical. Identical values can stand only once. Entries after “also recorded” stand apart in the source; their conditions may differ.
Legend:
[1] = Aqueous solubility, shake flask method in water; format: physicochemical; settings: for solubility at 24 h: water, 25 °C, thermodynamic from solid
Method in brief: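 Excess solid test compound was added to 0.5 mL water pre-equilibrated at 25 °C and shaken in a water bath at 25 ± 0.5 °C and 75 rpm for 24 h. Aliquots were centrifuged, and the supernatant was filtered and assayed for drug content. Analysis was by HPLC on a C18 column with 15 mM phosphate (pH 2.5)/1% acetonitrile and fluorescence detection (ex 270, em 380). Runs were in duplicate.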

[2] = cited from earlier work
[3] = Stability in vitreous humor; format: in vitro ADME, rabbit; settings: for Apparent first order rate constant (k*): Vitreous Humor used as such, 37 °C, overall observed degradation; for half-life at 10 μg/mL: rabbit, vitreous humor (used as such)
[4] = Stability in ocular tissue homogenates: cornea; format: in vitro ADME; settings: rabbit, corneal homogenate supernatant, pH 7.4
[5] = Hydrolysis in DPBS transport media; format: physicochemical; settings: pH 7.4
[6] = molecular target: T1, amino acid transporter B^0,+ (Oryctolagus cuniculus, UniProt G1T8K9); assay: Transcorneal transport mechanism studies; format: in vitro ADME, rabbit; settings: for Substrate of the corneal amino acid transporter B^0,+: concluded from rabbit corneal permeability with and without inhibitors
T1 sequence (G1T8K9 1-637): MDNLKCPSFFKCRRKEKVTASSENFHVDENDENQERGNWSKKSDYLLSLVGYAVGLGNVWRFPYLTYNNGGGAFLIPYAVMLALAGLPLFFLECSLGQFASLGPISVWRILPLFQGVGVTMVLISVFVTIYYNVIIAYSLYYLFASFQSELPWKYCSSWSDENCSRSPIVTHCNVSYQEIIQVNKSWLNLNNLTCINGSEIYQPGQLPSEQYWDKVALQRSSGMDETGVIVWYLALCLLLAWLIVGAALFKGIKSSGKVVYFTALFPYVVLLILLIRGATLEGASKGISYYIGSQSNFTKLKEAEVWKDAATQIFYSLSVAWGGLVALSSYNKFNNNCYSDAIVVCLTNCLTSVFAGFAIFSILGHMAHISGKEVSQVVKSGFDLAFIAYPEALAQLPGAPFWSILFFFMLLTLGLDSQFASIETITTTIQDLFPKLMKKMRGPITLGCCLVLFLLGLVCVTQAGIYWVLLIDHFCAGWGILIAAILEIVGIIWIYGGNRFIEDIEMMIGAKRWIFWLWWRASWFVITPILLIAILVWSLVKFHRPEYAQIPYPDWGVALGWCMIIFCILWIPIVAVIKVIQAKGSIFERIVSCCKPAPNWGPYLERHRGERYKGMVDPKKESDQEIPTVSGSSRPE

[7] = Stability in ocular tissue homogenates: iris-ciliary body; format: in vitro ADME; settings: rabbit, iris-ciliary body homogenate supernatant, pH 7.4
[8] = Stability in ocular tissue homogenates: retina/choroid; format: in vitro ADME; settings: rabbit, retina/choroid homogenate supernatant, pH 7.4
[9] = Solution; format: physicochemical
[10] = test system: amino acid transporter B^0,+; settings: xenopus laevis oocytes; cited from earlier work
[11] = test system: B^o,+; settings: a substrate of B^o,+; cited from earlier work

| SMILES | solubility at 24 h [1] | Apparent first order rate constant (k*) [3] | half-life at 10 μg/mL [3] [h] | half-life at 10 μg/mL [4] [h] | Substrate of the corneal amino acid transporter B^0,+ [6] | half-life at 10 μg/mL [7] [h] | half-life at 10 μg/mL [8] [h] | other results |
| --- | --- | --- | --- | --- | --- | --- | --- | --- |
| Nc1nc2c(ncn2COCCO)c(=O)[nH]1 [ACV, acyclovir, reference compound] | 1200 µg/mL and 5300 µM |  |  |  |  |  |  | saturation solubility in water [2]: 1200 µg/mL |
| Nc1nc2c(ncn2COCCOC(=O)C[C@H](N)C(=O)O)c(=O)[nH]1 [acyclovir-L-aspartate β-ester] |  |  |  |  |  |  |  | Transport by the amino acid transporter B^0,+ [10]: is transported |
| Nc1nc2c(ncn2COCCOC(=O)C(N)Cc2ccccc2)c(=O)[nH]1 (stereo not shown) [phenylalanine-ACV] |  |  |  |  |  |  |  | Transport of [^3H]-L-Arginine in the presence of prodrug [11]: decreased transport |

More lines, main results first:

| solubility at 24 h [1] | Apparent first order rate constant (k*) [3] | half-life at 10 μg/mL [3] [h] | half-life at 10 μg/mL [4] [h] | Substrate of the corneal amino acid transporter B^0,+ [6] | half-life at 10 μg/mL [7] [h] | half-life at 10 μg/mL [8] [h] | SMILES | other results |
| --- | --- | --- | --- | --- | --- | --- | --- | --- |
| 3850 µg/mL and 10200 µM | 5 ± 0.5 ×10^3, min^−1 | 2.34 ± 0.252 | 3.73 ± 0.21 | not a substrate | 2.32 ± 0.168 | 20 ± 1.47 | Cl.Nc1nc2c(ncn2COCCOC(=O)[C@H](N)CC(=O)O)c(=O)[nH]1 [D-Asp-ACV, (R)-3-amino-4-(2-((2-amino-6-oxo-1H-purin-9(6H)-yl)methoxy)ethoxy)-4-oxobutanoic acid-HCl] | half-life ([5]; DPBS): 5.6 ± 0.2 h; Solubility, fold higher than that of ACV ([1]; relative to ACV): about 2 fold |
| 3840 µg/mL and 10200 µM | 4.2 ± 0.1 ×10^3, min^−1 | 2.76 ± 0.065 | 4.83 ± 0.203 | is a substrate | 2.23 ± 0.085 | 0.86 ± 0.0267 | Cl.Nc1nc2c(ncn2COCCOC(=O)[C@@H](N)CC(=O)O)c(=O)[nH]1 [L-Asp-ACV, (S)-3-amino-4-(2-((2-amino-6-oxo-1H-purin-9(6H)-yl)methoxy)ethoxy)-4-oxobutanoic acid-HCl] | half-life ([5]; buffer): 5.1 ± 0.1 h; Effect of glutamic acid on transcorneal transport ([6]; L-Glutamic acid 1 mM, pH 5): not inhibited; also recorded: failed to inhibit; Transcorneal permeability in the presence of BCH ([6]; male, New Zealand albino, rabbit, 3 h): 2.66±0.21 × 10^−6 cm.s^−1; half-life at 50 μg/mL ([9]; borate buffer, pH 9): 5.6 ± 0.2 h; half-life at 50 μg/mL ([9]; hydrochloride buffer, pH 1.2): 627 ± 31 h; half-life at 50 μg/mL ([9]; phosphate buffer, pH 7): 32 ± 0.4 h; half-life at 50 μg/mL ([9]; phthalate buffer, pH 3): 371 ± 16 h; half-life at 50 μg/mL ([9]; phthalate buffer, pH 5): 262 ± 4 h |

— paper PMC2664401 (Pharmaceutical research, 2008)
